Reference: PubChem BioAssay AID624268 (The Scripps Research Institute Molecular Screening Center, 2012)
Out of some 360,000 compounds screened, about 1,500 (0.42%) were called active. For the sample, actives were picked, then their nearest neighbours and some compounds at random. Unmarked numbers belong to inactive results.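 The calls were made as follows: active = inhibition above a per-plate cutoff of the control wells' mean inhibition plus 3 SD (cut at about 5.5% in these data); inactive = the rest.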

System: methionyl-tRNA synthetase (Trypanosoma brucei brucei)
Assay: inhibition of trypanosome methionyl-tRNA synthetase – biochemical, luminescence, primary screen (AID 624268);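 also: 0% = DMSO wells median and 100% = median of wells with control inhibitor compound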
Details: purified T. brucei MetRS, ATP depletion, Kinase-Glo luminescence; at 11.9 µM; stronger effect = higher value
Outline: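 Material – parasite MetRS enzyme · Medium – HEPES-MgCl2-KCl buffer plus DTT, spermine, BSA, pyrophosphatase · Reagent – ATP, methionine and E. coli bulk tRNA substrates · Times – 15 min enzyme-compound preincubation, 2 h reaction, 10 min detection, 25 °C · Measured by – luminescence of leftover ATP · Evaluation – percent inhibition relative to median high and low control wells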

Row | Structure (SMILES) | inhibition
1 | O=C(CC(O)(C(F)(F)F)C(F)(F)F)Nc1ccc(Cl)c(Cl)c1 | 1.83%
2 | Brc1cnc2ccccc2c1N1CCCCC1 | -0.62%
3 | O=C(Nc1ccc(Cl)cc1)N1CCc2[nH]c3ccccc3c2C1 | 64.1% (active)
4 | O=C(c1ccco1)N1CCN(CC(=O)N(C2CCCCC2)C2CCS(=O)(=O)C2)CC1 (stereo unspecified) | -0.62%
5 | O=C(Cn1c(-c2cscn2)nc2ccccc21)Nc1ccc(Cl)cc1 | 4.33%
6 | Cc1ccc(S(=O)(=O)c2c[nH]c3ccc(C)cc3c2=O)cc1 | 8.92% (active)
7 | O=S(=O)(c1ccc(Br)cc1)N1CCC(c2nc3ccccc3[nH]2)CC1 | 7.1% (active)
8 | CCN1CCCC1CNC(=O)Cn1cnc2ccc(S(=O)(=O)N3CCC(C)CC3)cc2c1=O (stereo unspecified) | -0.14%
9 | O=C(CSCC(=O)Nc1cccc([N+](=O)[O-])c1)Nc1ccccc1 | 8.16% (active)
10 | Cc1ccc(S(=O)(=O)N(C)C)cc1NC(=O)c1ccc(-n2cncn2)c([N+](=O)[O-])c1 | 41% (active)
11 | CC(=O)Nc1ccc(NC(=S)NC(=O)c2ccc([N+](=O)[O-])c(C)c2)cc1 | -0.17%
12 | Cc1ccc(-c2cnc(C(O)c3cc(Cl)cc(Cl)c3)[nH]2)cc1 (stereo unspecified) | 40.4% (active)
13 | OCCNc1nc2ccccc2n1-c1ncnc2sc3c(c12)CCC3 | 22.8% (active)
14 | COc1ccc(C)cc1-n1nnnc1SCc1nc2ccccc2c(=O)[nH]1 | 0.31%
15 | Cc1ccc(CCCOC(=O)C[N+]2(C)CCCC2)cc1 | -0.15%
16 | CC(C)C1C2=C(CC(C)(C)CC2=O)ON1c1ccccc1 (stereo unspecified) | 0.41%
17 | CC1(C(=O)NS(=O)(=O)c2ccccc2)CCN1C(=O)C1CCCCC1 (stereo unspecified) | -0.08%
18 | CCCCCn1nnnc1-c1nc2cc3ccccc3cc2[nH]c1=O | 34.6% (active)
19 | CCCn1c(=N)n(CC(=O)c2ccc(Cl)c(Cl)c2)c2ccccc21 | 1.04%
20 | CCC(C)[C@H](NC(=O)N1c2ccccc2NC(=O)[C@@H]1C(C)C)C(=O)N[C@@H](Cc1ccccc1)C(=O)O (stereo partly specified) | -1.81%
21 | O=C(Cc1ccc(S(=O)(=O)N2CCOCC2)s1)NCCC(c1ccccc1)c1ccccc1 | -0.24%

Row | Structure (SMILES) | inhibition
22 | COc1ccc(-n2c(SCC(=O)NCc3ccco3)nnc2-c2c[nH]c3ccccc23)cc1 | 6.44% (active)
23 | CC(=O)C1(C)N(O)C(C)(C)C(c2cccs2)=[N+]1[O-] (stereo unspecified) | -1.27%
24 | O=C(O)C1CCN(c2ccc([N+](=O)[O-])cc2[N+](=O)[O-])CC1 | 0.21%
25 | CCOC(=O)c1ccc2[nH]c(C)c(CN3CCN(C)CC3)c(=O)c2c1 | -0.39%
26 | CCO[C@H]1OC(C(=O)Nc2ccccc2)=C[C@@H](C2CC2)[C@@H]1CCCO | -0.28%
27 | Cc1ccc(NCc2n[nH]c(=S)n2-c2ccccc2)cc1Cl | -0.41%
28 | N#CCc1c[nH]c2ccc([N+](=O)[O-])cc12 | -0.24%
29 | c1ccc(CCc2ccccn2)cc1 | -0.47%
30 | O=C(NC(=S)Nc1ccc(S(=O)(=O)Nc2ncccn2)cc1)c1cccc(Br)c1 | 0.66%
31 | CCN1CCCC1CNc1ncnc2c1[nH]c1ccc(F)cc12 (stereo unspecified) | 30.4% (active)
32 | C[C@H]1CN([C@@H](C)CO)C(=O)c2cc(-c3ccccc3F)cnc2O[C@H]1CN(C)C(=O)C1CCOCC1 | -1.85%
33 | O=c1c2ccccc2nc2n1C(CSCc1cccc(C(F)(F)F)c1)CS2 (stereo unspecified) | -1%
34 | c1ccc2cc3[nH]c(CN4CCCCC4)nc3cc2c1 | 7.35% (active)
35 | CCOn1c(=O)c(=O)n(O)c2ccccc21 | 0.13%
36 | Cc1ccc(-c2nc(COC(=O)c3c(C)noc3C)cs2)cc1 | -0.6%
37 | COc1ccc(CNC(=O)C(C)NCc2ccccc2Cl)cc1 (stereo unspecified) | -0.92%
38 | CSCCC(NC(=O)c1cc([N+](=O)[O-])cc([N+](=O)[O-])c1)c1nc2ccccc2[nH]1 (stereo unspecified) | 3.68%
39 | CCOc1ccc(NC(=O)CC(Cc2ccc(Cl)cc2)C(=O)O)cc1 (stereo unspecified) | -0.95%
40 | CN(C)CCNC(=O)c1ccc(-c2cn3c(-c4ccc(Oc5ccccc5)cc4)cnc3cn2)cc1 | 0.12%
41 | O=C(Cn1c(NCCO)nc2ccccc21)c1ccc(Cl)cc1Cl | 8.55% (active)
42 | CCn1c(SCC(=O)N/N=C/C=C/c2ccccc2[N+](=O)[O-])nnc1-c1ccccc1 | 0.33%

Row | Structure (SMILES) | inhibition
43 | CCN(CC)C(=O)Cn1cc(S(=O)(=O)CC(=O)NCc2ccc3c(c2)OCO3)c2ccccc21 | -0.63%
44 | Cc1ccc(NC(=O)C(C)c2cccc(C(=O)c3ccccc3)c2)cc1 (stereo unspecified) | 67.8% (active)
45 | O=C(NCCN1CCOCC1)Nc1cccc(Cl)c1 | 0.46%
46 | Cc1cc(C)cc(NC(=O)NCc2ccccn2)c1 | -0.48%
47 | O=C(c1cccs1)C1C(c2ccc(Br)cc2)NC(=S)NC1(O)C(F)(F)F (stereo unspecified) | 0.24%
48 | CC1(C(=O)NS(=O)(=O)c2cccc(OC(F)F)c2)CCN1C(=O)C1CC1 (stereo unspecified) | -0.2%
49 | O=C1CC(C(=O)O)NC(=S)N1 (stereo unspecified) | 0.05%
50 | O=C(CCCN1CCc2[nH]c3ccc(F)cc3c2C1)c1ccc(F)cc1 | 0.35%
51 | Cc1ccc(C2CC(c3cccc(Br)c3)n3nc(N)nc3N2)cc1 (stereo unspecified) | -0.23%
52 | COc1ccc(CCN2CC(C(=O)OCC(=O)NCc3ccccc3Cl)CC2=O)cc1OC (stereo unspecified) | 0.43%
53 | COCc1nnc(NC(=O)CS(=O)(=O)Cc2ccccc2)s1 | 0.23%
54 | N#CC(C(=O)c1ccc(S(=O)(=O)N2CCCCCC2)cc1)c1nc2ccccc2[nH]1 (stereo unspecified) | -0.41%
55 | CCN(CC(=O)NCCc1ccccc1)S(=O)(=O)c1ccccc1 | 1.61%
56 | Cc1ccc(-c2cc(=O)[nH]c(NCc3ccccc3)n2)cc1 | 0.58%
57 | CCOC(=O)c1sc(NC(=O)CSc2nc(O)c(Cc3ccccc3)c(=O)[nH]2)nc1C | -1.03%
58 | Cc1ccc(C)c2[nH]c(=O)c(CCNC(=O)CC(C)C)cc12 | 0.44%
59 | CC(Oc1ccccc1F)C(=O)NN (stereo unspecified) | -0.07%
60 | CCCCc1ccc(S(=O)(=O)NC(=O)C2(C)CCN2C(=O)c2c(C)noc2C)cc1 (stereo unspecified) | -0.38%
61 | O=C(NCc1cccnc1)Nc1cccc(NC(=O)NCc2cccnc2)c1F | -1.05%
